{
  "source": "ChEMBL document CHEMBL3769376",
  "about": "“Discovery of I-BRD9, a Selective Cell Active Chemical Probe for Bromodomain Containing Protein 9 Inhibition” (J Med Chem, 2016)",
  "key": {"[1]": {"target": "cGMP-inhibited 3',5'-cyclic phosphodiesterase 3A (Homo sapiens) (UniProt Q14432)", "test": "Inhibition of human PDE3A at <5 uM by luminescence assay"}, "[2]": {"target": "Prostaglandin G/H synthase 2 (Homo sapiens) (UniProt P35354)", "sequence (P35354 whole entry)": "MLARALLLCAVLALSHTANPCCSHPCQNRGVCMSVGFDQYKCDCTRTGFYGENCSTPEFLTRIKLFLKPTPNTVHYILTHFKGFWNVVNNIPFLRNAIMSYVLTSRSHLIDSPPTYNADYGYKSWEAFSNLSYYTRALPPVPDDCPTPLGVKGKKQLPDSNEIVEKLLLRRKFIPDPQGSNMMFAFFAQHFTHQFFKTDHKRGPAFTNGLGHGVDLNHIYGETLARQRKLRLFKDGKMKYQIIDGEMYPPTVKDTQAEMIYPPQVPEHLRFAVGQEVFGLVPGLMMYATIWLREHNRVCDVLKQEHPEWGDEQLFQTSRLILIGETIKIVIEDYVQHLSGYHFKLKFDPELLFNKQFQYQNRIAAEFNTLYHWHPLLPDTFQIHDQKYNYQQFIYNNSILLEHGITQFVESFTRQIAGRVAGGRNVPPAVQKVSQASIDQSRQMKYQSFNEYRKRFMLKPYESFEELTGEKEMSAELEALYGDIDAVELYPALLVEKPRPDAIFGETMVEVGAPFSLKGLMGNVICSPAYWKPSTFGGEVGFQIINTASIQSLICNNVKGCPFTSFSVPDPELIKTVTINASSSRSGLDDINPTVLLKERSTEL", "test": "Inhibition of human COX2 at <5 uM by FLINT assay"}, "Homo sapiens [3]": {"species": "Homo sapiens", "test": "Agonist activity at human GABA-A receptor at <5 uM by electrophysiology"}, "[4]": {"target": "D(2) dopamine receptor (Homo sapiens) (UniProt P14416)", "test": "Antagonist activity at human D2 dopamine receptor at <5 uM by scintillation proximity assay"}, "[5]": {"target": "Acetylcholine receptor subunit alpha (Homo sapiens) (UniProt P02708)", "test": "Inhibition of human alpha1 nACHR assessed as change in intracellular calcium level at <5 uM by fluorescence assay", "assay_type": "cell-based"}, "[6]": {"target": "Alpha-1B adrenergic receptor (Homo sapiens) (UniProt P35368)", "sequence (P35368 whole entry)": "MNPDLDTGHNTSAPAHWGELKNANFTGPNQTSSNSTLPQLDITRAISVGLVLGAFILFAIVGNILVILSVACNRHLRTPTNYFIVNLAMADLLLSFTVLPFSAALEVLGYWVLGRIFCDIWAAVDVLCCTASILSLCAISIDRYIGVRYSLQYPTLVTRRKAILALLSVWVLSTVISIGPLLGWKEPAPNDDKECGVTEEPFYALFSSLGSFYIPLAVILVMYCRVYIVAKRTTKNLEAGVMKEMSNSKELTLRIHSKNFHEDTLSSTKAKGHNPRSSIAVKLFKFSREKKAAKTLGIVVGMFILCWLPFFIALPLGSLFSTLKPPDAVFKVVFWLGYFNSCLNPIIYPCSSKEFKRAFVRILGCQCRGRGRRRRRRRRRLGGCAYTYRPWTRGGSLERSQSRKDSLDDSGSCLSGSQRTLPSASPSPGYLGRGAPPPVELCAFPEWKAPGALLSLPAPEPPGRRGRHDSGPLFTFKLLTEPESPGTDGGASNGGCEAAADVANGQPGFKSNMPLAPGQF", "test": "Antagonist activity at human Alpha 1b adrenergic receptor assessed as change in intracellular calcium level at <5 uM by fluorescence assay", "assay_type": "functional, cell-based"}, "[7]": {"target": "Bromodomain-containing protein 3 (Homo sapiens, UniProt Q15059)", "test": "Inhibition of BRD3 in human HUT78 cells incubated for 45 mins by chemoproteomic competition binding assay", "assay_type": "cell-based", "method_in_brief": "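Nuclear and tight-chromatin extracts were prepared from HuT78 cells grown in spinner flasks. Compound was spiked into the mixed extracts at a range of doses and incubated for 45 min at 4 °C. Extracts were then incubated with sepharose beads derivatised with 2.0 mM of an amine-bearing bromodomain ligand. Beads were washed with 0.2% NP-40 lysis buffer and eluted in SDS/DTT. BRD3 was read out by Western blot.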"}, "[8]": {"target": "Amine oxidase [flavin-containing] B (Homo sapiens, UniProt P27338)", "sequence (P27338 whole entry)": "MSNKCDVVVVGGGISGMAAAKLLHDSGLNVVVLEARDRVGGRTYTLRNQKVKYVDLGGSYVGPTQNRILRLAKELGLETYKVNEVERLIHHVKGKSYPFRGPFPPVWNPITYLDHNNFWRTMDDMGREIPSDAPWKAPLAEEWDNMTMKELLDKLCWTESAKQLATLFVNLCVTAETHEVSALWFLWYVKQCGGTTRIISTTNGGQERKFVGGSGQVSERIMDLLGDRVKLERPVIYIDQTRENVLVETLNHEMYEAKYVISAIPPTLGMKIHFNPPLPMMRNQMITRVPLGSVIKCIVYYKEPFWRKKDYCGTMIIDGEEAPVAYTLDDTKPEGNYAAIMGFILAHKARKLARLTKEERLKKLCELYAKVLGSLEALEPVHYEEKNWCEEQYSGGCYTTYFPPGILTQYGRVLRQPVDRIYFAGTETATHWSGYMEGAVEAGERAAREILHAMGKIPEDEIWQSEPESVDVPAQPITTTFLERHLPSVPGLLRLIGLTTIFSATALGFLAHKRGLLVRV", "test": "Inhibition of human MAO-B at <5 uM by FLINT assay"}, "[9]": {"target": "5-hydroxytryptamine receptor 3A (Homo sapiens) (UniProt P46098)", "test": "Agonist activity at human 5HT3 receptor assessed as change in intracellular calcium level at <5 uM by fluorescence assay", "assay_type": "cell-based"}, "[10]": {"target": "5-hydroxytryptamine receptor 2C (Homo sapiens) (UniProt P28335)", "sequence (P28335 whole entry)": "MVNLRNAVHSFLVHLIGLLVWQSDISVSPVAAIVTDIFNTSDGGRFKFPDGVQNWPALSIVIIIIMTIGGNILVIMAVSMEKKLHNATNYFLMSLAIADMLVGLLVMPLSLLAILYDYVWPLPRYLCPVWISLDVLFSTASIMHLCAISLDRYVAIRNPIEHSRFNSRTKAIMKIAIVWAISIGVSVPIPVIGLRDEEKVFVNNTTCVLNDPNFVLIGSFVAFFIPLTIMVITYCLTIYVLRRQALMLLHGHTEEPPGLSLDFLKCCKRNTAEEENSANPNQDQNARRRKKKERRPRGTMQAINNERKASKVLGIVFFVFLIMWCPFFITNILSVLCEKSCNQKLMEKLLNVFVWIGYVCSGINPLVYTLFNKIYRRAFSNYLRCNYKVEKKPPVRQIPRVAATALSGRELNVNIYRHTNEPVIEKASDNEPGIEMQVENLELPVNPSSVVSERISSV", "test": "Antagonist activity at human 5HT2C receptor assessed as change in intracellular calcium level at <5 uM by fluorescence assay", "assay_type": "functional, cell-based"}, "[11]": {"target": "T1, Bromodomain-containing protein 9 (Homo sapiens) (UniProt Q9H8M2)", "T1 sequence (whole entry)": "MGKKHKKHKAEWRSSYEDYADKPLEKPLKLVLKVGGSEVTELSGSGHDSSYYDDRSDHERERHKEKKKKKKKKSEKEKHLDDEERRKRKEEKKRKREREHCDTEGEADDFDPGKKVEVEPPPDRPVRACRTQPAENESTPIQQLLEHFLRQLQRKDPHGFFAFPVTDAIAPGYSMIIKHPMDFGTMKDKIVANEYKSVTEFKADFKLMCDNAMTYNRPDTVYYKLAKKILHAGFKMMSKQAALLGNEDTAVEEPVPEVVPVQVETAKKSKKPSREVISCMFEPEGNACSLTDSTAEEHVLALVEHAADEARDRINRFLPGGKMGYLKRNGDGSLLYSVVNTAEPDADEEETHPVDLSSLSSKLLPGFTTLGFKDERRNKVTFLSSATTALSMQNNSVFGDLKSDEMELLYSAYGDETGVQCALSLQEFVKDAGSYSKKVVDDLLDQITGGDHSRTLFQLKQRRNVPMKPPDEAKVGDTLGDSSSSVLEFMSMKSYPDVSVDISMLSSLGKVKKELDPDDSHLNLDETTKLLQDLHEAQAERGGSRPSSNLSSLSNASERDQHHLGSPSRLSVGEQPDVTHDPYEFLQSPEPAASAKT", "details": "Kasumi 1, 10 uM"}, "[12]": {"target": "5-hydroxytryptamine receptor 1B (Homo sapiens) (UniProt P28222)", "test": "Agonist activity at human 5HT1B receptor at <5 uM by scintillation proximity assay"}, "[13]": {"target": "Mu-type opioid receptor (Homo sapiens) (UniProt P35372)", "test": "Agonist activity at human mu opiod receptor at <5 uM by scintillation proximity assay"}, "[14]": {"target": "Voltage-gated inwardly rectifying potassium channel KCNH2 (Homo sapiens, UniProt Q12809)", "test": "Inhibition of human ERG channel at <5 uM by electrophysiology"}, "[15]": {"target": "Kappa-type opioid receptor (Homo sapiens) (UniProt P41145)", "sequence (P41145 whole entry)": "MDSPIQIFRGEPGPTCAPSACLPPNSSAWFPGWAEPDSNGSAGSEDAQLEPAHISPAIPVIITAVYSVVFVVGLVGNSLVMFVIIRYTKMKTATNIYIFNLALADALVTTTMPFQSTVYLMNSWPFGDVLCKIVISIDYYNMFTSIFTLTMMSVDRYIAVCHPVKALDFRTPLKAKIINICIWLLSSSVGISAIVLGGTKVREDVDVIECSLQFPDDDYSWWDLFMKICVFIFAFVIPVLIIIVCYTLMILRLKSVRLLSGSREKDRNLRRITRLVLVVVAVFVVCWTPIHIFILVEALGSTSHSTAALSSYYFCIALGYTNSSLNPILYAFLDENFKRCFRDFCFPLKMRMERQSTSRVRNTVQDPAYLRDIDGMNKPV", "test": "Agonist activity at human kappa opiod receptor at <5 uM by scintillation proximity assay"}, "Homo sapiens [16]": {"species": "Homo sapiens", "test": "Positive modulator activity at human GABA-A receptor at <5 uM by electrophysiology"}, "[17]": {"target": "Substance-P receptor (Homo sapiens) (UniProt P25103)", "sequence (P25103 whole entry)": "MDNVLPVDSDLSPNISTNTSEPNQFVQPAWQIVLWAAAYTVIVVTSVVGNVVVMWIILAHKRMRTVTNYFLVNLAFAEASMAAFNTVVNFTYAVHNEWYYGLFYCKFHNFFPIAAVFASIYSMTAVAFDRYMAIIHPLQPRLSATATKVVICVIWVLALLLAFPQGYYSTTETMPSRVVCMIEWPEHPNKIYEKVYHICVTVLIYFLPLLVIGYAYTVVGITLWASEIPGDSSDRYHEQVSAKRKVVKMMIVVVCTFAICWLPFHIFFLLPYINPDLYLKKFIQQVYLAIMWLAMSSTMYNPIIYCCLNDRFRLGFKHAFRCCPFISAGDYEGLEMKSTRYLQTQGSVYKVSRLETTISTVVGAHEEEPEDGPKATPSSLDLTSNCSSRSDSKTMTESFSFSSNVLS", "test": "Antagonist activity at human NK1 receptor assessed as change in intracellular calcium level at <5 uM by fluorescence assay", "assay_type": "functional, cell-based"}, "[18]": {"test": "Permeability of the compound by PAMPA", "assay_type": "ADME", "details": "read-out: permeability"}, "[19]": {"target": "Voltage-dependent L-type calcium channel subunit alpha-1C (Homo sapiens, UniProt Q13936)", "test": "Inhibition of human Cav1.2 channel at <5 uM by electrophysiology"}, "[20]": {"target": "Vasopressin V1a receptor (Homo sapiens) (UniProt P37288)", "sequence (P37288 whole entry, looked up)": "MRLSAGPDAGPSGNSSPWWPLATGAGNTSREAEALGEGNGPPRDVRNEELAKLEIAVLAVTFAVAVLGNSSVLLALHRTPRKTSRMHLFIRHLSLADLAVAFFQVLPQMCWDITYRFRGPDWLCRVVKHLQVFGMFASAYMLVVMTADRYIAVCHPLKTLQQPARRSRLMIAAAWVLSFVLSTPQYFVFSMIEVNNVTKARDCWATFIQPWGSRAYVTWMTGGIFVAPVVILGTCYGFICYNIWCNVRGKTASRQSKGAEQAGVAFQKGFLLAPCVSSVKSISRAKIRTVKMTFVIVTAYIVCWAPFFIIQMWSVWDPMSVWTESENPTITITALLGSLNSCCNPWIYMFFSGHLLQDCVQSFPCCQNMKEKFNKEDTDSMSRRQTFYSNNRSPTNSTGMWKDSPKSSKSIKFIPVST", "test": "Antagonist activity at human vasopressin V1a receptor assessed as change in intracellular calcium level at <5 uM by fluorescence assay", "assay_type": "functional, cell-based"}, "[21]": {"target": "Phosphatidylinositol 4,5-bisphosphate 3-kinase catalytic subunit gamma isoform (Homo sapiens) (UniProt P48736)", "test": "Inhibition of human PI3Kgamma at <5 uM by TR-FRET assay"}, "[22]": {"target": "T1, Bromodomain-containing protein 9 (Homo sapiens)", "details": "Kasumi 1, 10 uM", "remark": "listed apart in the source"}, "[23]": {"target": "Sodium-dependent serotonin transporter (Homo sapiens) (UniProt P31645)", "sequence (P31645 whole entry, looked up)": "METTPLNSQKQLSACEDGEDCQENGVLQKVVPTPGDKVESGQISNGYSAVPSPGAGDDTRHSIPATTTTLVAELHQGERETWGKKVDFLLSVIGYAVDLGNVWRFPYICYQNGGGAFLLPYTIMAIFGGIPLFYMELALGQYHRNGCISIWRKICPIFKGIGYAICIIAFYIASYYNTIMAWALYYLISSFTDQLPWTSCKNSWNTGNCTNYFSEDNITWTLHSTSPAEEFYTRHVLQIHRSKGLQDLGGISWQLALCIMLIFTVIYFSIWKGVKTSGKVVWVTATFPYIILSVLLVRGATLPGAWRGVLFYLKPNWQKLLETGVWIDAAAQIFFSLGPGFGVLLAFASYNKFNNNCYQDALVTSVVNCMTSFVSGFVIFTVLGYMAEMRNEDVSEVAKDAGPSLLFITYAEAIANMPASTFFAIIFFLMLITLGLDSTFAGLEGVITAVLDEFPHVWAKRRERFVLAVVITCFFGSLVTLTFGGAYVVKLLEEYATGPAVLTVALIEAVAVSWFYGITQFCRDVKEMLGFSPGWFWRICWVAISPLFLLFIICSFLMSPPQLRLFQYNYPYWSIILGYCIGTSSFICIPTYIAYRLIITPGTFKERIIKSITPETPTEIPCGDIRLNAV", "test": "Antagonist activity at human SERT transporter at <5 uM by scintillation proximity assay"}, "[24]": {"target": "Amine oxidase [flavin-containing] A (Homo sapiens, UniProt P21397)", "sequence (P21397 whole entry)": "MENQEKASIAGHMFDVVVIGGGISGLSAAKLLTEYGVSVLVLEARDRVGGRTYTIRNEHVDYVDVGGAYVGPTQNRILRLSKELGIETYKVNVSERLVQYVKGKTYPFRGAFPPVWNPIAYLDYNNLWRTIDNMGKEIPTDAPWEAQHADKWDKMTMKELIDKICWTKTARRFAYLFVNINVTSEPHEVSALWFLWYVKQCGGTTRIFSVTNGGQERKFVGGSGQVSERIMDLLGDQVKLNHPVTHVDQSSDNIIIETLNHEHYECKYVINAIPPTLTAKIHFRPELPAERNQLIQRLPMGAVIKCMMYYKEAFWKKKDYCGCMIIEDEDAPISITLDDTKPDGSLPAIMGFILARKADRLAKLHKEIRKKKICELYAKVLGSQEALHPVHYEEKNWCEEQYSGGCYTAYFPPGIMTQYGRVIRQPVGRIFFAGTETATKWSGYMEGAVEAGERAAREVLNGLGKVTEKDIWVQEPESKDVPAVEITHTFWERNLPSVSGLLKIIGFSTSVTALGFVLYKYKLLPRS", "test": "Inhibition of human MAO-A at <5 uM by FLINT assay"}, "[25]": {"target": "5-hydroxytryptamine receptor 2C (Homo sapiens) (UniProt P28335)", "test": "Agonist activity at human 5HT2C receptor assessed as change in intracellular calcium level at <5 uM by fluorescence assay", "assay_type": "functional, cell-based"}, "[26]": {"target": "Muscarinic acetylcholine receptor M2 (Homo sapiens) (UniProt P08172)", "sequence (P08172 whole entry)": "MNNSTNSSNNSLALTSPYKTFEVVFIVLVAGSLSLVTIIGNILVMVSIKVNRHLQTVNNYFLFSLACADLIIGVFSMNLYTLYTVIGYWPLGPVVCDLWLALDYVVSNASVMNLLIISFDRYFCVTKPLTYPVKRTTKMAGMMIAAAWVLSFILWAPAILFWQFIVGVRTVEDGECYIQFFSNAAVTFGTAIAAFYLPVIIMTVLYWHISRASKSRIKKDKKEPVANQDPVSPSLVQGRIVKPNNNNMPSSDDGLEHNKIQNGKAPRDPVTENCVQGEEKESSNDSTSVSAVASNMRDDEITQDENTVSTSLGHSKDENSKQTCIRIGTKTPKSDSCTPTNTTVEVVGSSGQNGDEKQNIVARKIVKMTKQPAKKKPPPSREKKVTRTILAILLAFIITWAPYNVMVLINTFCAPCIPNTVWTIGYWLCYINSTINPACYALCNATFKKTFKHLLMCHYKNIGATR", "test": "Agonist activity at human muscarinic 2 receptor assessed as change in intracellular calcium level at <5 uM by fluorescence assay", "assay_type": "functional, cell-based"}, "Cytochrome P450 3A4": {"target": "Cytochrome P450 3A4 (Homo sapiens, UniProt P08684)", "test": "Inhibition of CYP3A4 (unknown origin) preincubated with substrate at <5 uM by mass spectrometry", "assay_type": "ADME"}, "[27]": {"target": "Sodium channel protein type 5 subunit alpha (Homo sapiens, UniProt Q14524)", "test": "Inhibition of human Nav1.5 channel at <5 uM by electrophysiology"}, "[28]": {"target": "Glutamate receptor ionotropic, NMDA 2B (Homo sapiens) (UniProt Q13224)", "test": "Antagonist activity at human NMDA 2B receptor assessed as change in intracellular calcium level at <5 uM by fluorescence assay", "assay_type": "cell-based"}, "Homo sapiens [29]": {"species": "Homo sapiens", "test": "Antagonist activity at human GABA-A receptor at <5 uM by electrophysiology"}, "[30]": {"target": "Nuclear receptor subfamily 1 group I member 2 (Homo sapiens, UniProt O75469)", "test": "Agonist activity at human PXR at <5 uM by luciferase reporter gene assay"}},
  "note": "Activity calls are given as the source filed them. The rule behind the calls is not given here.",
  "data": [
    {"smiles": "CCn1cc(-c2cccc(C(F)(F)F)c2)c2sc(C(=N)NC3CCS(=O)(=O)CC3)cc2c1=O", "values": [
      {"measurement": "inhibition", "setting": "[1]", "result": "inactive"},
      {"measurement": "inhibition", "setting": "[2]", "result": "inactive"},
      {"measurement": "Activity", "setting": "Homo sapiens [3]", "result": "inactive"},
      {"measurement": "inhibition", "setting": "[4]", "result": "inactive"},
      {"measurement": "inhibition", "setting": "[5]", "result": "inactive"},
      {"measurement": "inhibition", "setting": "[6]", "result": "inactive"},
      {"measurement": "IC50", "setting": "[7]", "result": "> 50.1", "unit": "µM"},
      {"measurement": "inhibition (INH)", "setting": "[8]", "result": "Not Active"},
      {"measurement": "Activity", "setting": "[9]", "result": "inactive"},
      {"measurement": "inhibition", "setting": "[10]", "result": "inactive"},
      {"measurement": "inhibition", "setting": "[11]", "result": "Active"},
      {"measurement": "Activity", "setting": "[12]", "result": "inactive"},
      {"measurement": "Activity", "setting": "[13]", "result": "inactive"},
      {"measurement": "inhibition (INH)", "setting": "[14]", "result": "Not Active"},
      {"measurement": "Activity", "setting": "[15]", "result": "inactive"},
      {"measurement": "Activity", "setting": "Homo sapiens [16]", "result": "inactive"},
      {"measurement": "inhibition", "setting": "[17]", "result": "inactive"},
      {"measurement": "Papp", "setting": "[18]", "result": 21, "unit": "×10⁻⁶ cm/s"},
      {"measurement": "inhibition (INH)", "setting": "[19]", "result": "Not Active"},
      {"measurement": "inhibition", "setting": "[20]", "result": "inactive"},
      {"measurement": "inhibition", "setting": "[21]", "result": "inactive"},
      {"measurement": "inhibition", "setting": "[22]", "result": "Active"},
      {"measurement": "inhibition", "setting": "[23]", "result": "inactive"},
      {"measurement": "inhibition (INH)", "setting": "[24]", "result": "Not Active"},
      {"measurement": "Activity", "setting": "[25]", "result": "inactive"},
      {"measurement": "Activity", "setting": "[26]", "result": "inactive"},
      {"measurement": "inhibition (INH)", "setting": "Cytochrome P450 3A4", "result": "Not Active"},
      {"measurement": "inhibition (INH)", "setting": "[27]", "result": "Not Active"},
      {"measurement": "inhibition", "setting": "[28]", "result": "inactive"},
      {"measurement": "inhibition", "setting": "Homo sapiens [29]", "result": "inactive"},
      {"measurement": "Activity", "setting": "[30]", "result": "Not Active"}
    ]}
  ]
}
